# ChEMBL document CHEMBL4406921, “Discovery of Axelopran (TD-1211): A Peripherally Restricted μ-Opioid Receptor Antagonist” (ACS Med Chem Lett, 2019)
# Assays:
# [1] = target: Delta-type opioid receptor (Homo sapiens, UniProt P41143); assay: Displacement of [3H]-DPN from recombinant human delta opioid receptor expressed in CHO-K1 cell membranes by radioligand binding assay
# Summary of the method: (§1)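 Membranes from CHO-K1 cells stably transfected with human recombinant μ or δ receptor, or guinea pig κ receptor; competition with [3H]-DPN radioligand; affinity reported as pKi.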
# [2] = target: Kappa-type opioid receptor (Cavia porcellus, UniProt P41144); assay: Displacement of [3H]-DPN from guinea pig kappa opioid receptor expressed in CHO-K1 cell membranes by radioligand binding assay; summary of the method: as §1
# [3] = target: T1, Mu-type opioid receptor (Homo sapiens, UniProt P35372); assay: Antagonist activity at human recombinant mu opioid receptor expressed in CHO-K1 cell membranes assessed as intrinsic activity at 10 pM to 20 uM incubated for 30 mins in presence of Eu-GTP by DELFIA GTP binding assay relative to DAMGO
# [4] = target: T1, Mu-type opioid receptor; assay: Displacement of [3H]-DPN from recombinant human mu opioid receptor expressed in CHO-K1 cell membranes by radioligand binding assay; summary of the method: as §1
# [5] = Half life in rat liver microsomes at 15 uM; type: ADME, Microsome
# [6] = Permeability coefficient, Kp in human Caco2 cells; type: ADME, cell-based; conditions: Caco-2, read-out: Kp
# [7] = Half life in Sprague-Dawley rat at 5 mg/kg, po administered via gavage; type: ADME, organism-based; conditions: in vivo
# [8] = Half life in rat liver microsomes at 3 uM; type: ADME, Microsome
# [9] = test system: Mus musculus; assay: Inhibition of morphine-induced antinociceptive activity in po dosed ICR mouse administered via gavage pretreated with compound and 30 mins later injected with morphine and measured after 30 mins by hot plate test; type: functional; conditions: read-out: ID50 (the source's name)
# Summary of the method: (§2)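 Mice dosed orally; reversal of morphine-induced delay in intestinal transit, delay in gastric emptying, or hot plate antinociception measured; dose-dependent responses fitted to give ID50 in mg/kg.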
# [10] = AUC(0 to t) in Sprague-Dawley rat at 5 mg/kg, po administered via gavage; type: ADME, organism-based; conditions: in vivo
# [11] = Half life in human liver microsomes at 3 uM; type: ADME, Microsome
# [12] = Cmax in Sprague-Dawley rat at 5 mg/kg, po administered via gavage; type: ADME, organism-based; set-up: dose 5 mg/kg, route oral; conditions: in vivo
# [13] = test system: Mus musculus; assay: Inhibition of morphine-induced delays in intestinal transit in po dosed ICR mouse administered via gavage pretreated with compound and 30 mins later injected with morphine followed 5 mins later by ingestion of test meal and measured after 60 mins; type: functional; conditions: read-out: ID50 (the source's name); summary of the method: as §2
# [14] = organism: Mus musculus; assay: Peripheral selectivity index, ratio of ID50 for inhibition of morphine-induced antinociceptive activity in ICR mouse to ID50 for inhibition of morphine-induced delays in intestinal transit in ICR mouse; type: functional
# Summary of the method: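 Mice were dosed orally with antagonist at several doses and challenged with morphine. ID50 values were taken from dose-dependent reversal of morphine-induced hot plate antinociception (CNS) and of morphine-induced delay in intestinal transit (peripheral). The index is the hot plate ID50 divided by the intestinal transit ID50.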
# [15] = Half life in dog liver microsomes at 3 uM; type: ADME, Canis lupus familiaris, Microsome
# [16] = Oral bioavailability in Sprague-Dawley rat at 5 mg/kg administered via gavage; type: ADME, organism-based; conditions: in vivo
# [17] = organism: Mus musculus; assay: Peripheral selectivity index, ratio of ID50 for inhibition of morphine-induced delays in gastric emptying in ICR mouse to ID50 for inhibition of morphine-induced delays in intestinal transit in ICR mouse; type: functional
# [18] = test system: Mus musculus; assay: Inhibition of morphine-induced delays in gastric emptying in po dosed ICR mouse administered via gavage pretreated with compound and 30 mins later injected with morphine followed 5 mins later by ingestion of test meal and measured after 60 mins; type: functional; conditions: read-out: ID50 (the source's name); summary of the method: as §2
# Chain of Delta-type opioid receptor (P41143 whole entry): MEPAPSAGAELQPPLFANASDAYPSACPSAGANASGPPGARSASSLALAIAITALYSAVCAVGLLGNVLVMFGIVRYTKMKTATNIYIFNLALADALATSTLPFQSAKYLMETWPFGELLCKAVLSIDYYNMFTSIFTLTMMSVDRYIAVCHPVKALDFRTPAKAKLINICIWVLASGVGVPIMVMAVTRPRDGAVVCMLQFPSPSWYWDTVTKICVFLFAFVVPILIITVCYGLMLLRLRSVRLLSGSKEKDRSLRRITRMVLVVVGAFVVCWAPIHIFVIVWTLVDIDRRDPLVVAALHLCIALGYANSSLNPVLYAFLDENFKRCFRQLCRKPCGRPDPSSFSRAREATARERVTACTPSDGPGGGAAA
# T1 sequence (P35372 whole entry): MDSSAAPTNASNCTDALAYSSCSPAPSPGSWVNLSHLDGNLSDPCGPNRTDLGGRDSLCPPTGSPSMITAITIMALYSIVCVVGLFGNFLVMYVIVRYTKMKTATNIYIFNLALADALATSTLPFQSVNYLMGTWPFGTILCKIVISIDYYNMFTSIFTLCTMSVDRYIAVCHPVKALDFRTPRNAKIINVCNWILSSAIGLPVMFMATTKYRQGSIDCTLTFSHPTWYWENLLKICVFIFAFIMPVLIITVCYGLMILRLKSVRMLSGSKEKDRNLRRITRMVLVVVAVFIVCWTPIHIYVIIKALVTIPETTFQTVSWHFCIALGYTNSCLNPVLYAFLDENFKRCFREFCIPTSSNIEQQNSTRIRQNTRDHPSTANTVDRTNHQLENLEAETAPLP
# Chain of Kappa-type opioid receptor (P41144 whole entry): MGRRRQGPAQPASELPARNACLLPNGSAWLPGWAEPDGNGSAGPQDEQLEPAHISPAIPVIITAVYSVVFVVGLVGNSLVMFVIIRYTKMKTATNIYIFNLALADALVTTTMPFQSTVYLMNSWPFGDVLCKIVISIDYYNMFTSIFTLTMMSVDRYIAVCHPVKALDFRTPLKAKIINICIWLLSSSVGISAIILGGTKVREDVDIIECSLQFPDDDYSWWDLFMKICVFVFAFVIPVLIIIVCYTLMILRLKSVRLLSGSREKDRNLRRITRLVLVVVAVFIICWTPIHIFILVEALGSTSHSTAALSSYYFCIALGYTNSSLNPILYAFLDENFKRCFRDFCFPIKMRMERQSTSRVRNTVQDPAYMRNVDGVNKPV
SMILES,Ki [1] [nM],Ki [2] [nM],Intrinsic activity [3] [%],Ki [4] [nM],half-life at 15 µM [5] [min],Papp [6] [×10⁻⁶ cm/s],half-life [7] [min],half-life at 3 µM [8] [min],ED50 [9] [mg/kg],AUC(0-t) [10] [ng·h/mL],half-life at 3 µM [11] [min],Cmax [12] [ng/mL],ED50 [13] [mg/kg],Selectivity Index [14],half-life at 3 µM [15] [min],bioavailability [16] [%],Selectivity Index [17],ED50 [18] [mg/kg]
NC(=O)c1cccc([C@H]2C[C@H]3CC[C@@H](C2)N3CCN(CC2CCCCC2)C(=O)C(F)(F)F)c1,10,1,9,0.794,3,–,–,–,–,–,–,–,–,–,–,–,–,–
NC(=O)c1cccc([C@H]2C[C@H]3CC[C@@H](C2)N3CCN(CCCc2ccccc2)C(=O)CO)c1,31.6,0.501,-13,0.794,32,26,–,–,–,–,–,–,–,–,–,–,–,–
NC(=O)c1cccc([C@H]2C[C@H]3CC[C@@H](C2)N3CCNCC2CCCCC2)c1,6.31,0.158,12,0.251,42,–,–,–,–,–,–,–,–,–,–,–,–,–
C[C@H]1CN(C[C@H](Cc2ccccc2)C(=O)O)CC[C@@]1(C)c1cccc(O)c1,15.8,25.1,-8,0.316,–,5,222,> 90,1.1,1200,> 90,710,0.064,17,> 90,53,41,0.027
